According to ChEMBL document CHEMBL1155205, “Structure-activity relationship of isoform selective inhibitors of Rac1/1b GTPase nucleotide binding” (Bioorg Med Chem Lett, 2009):
Structures can show the parent of a compound that is named as a salt.

What was measured:
[1] = target: T1, Cell division control protein 42 homolog (Homo sapiens, UniProt P60953); experiment: Inhibition of Cdc42 GTPase activity assessed as incorporation of BODIPY-GTP at 50 uM after 40 mins by nucleotide binding competition assay
How it was run: (§1)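 Bacterially expressed GST-Cdc42 preincubated 10 min at 20 °C in 20 mM Tris pH 8.6, 50 mM NaCl, 1 mM MgCl2. No GEF was added (intrinsic exchange). BODIPY-GTP was then added with or without compound. Fluorescence was read at ex 485/em 538 nm before and after addition. Maximal RFU at 40 min was compared with control. Means of at least three independent experiments, with SEM.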
Target sequence in this assay (P60953 whole entry, looked up): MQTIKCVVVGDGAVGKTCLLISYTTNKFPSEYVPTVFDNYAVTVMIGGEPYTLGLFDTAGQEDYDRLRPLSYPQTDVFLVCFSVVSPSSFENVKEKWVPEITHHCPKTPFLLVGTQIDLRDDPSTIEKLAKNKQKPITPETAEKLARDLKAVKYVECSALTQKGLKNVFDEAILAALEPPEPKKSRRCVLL

[2] = target: T1, Cell division control protein 42 homolog; experiment: Inhibition of Cdc42 GTPase activity assessed as incorporation of BODIPY-GTP after 40 mins by nucleotide binding competition assay; how it was run: as §1
Target sequence in this assay (P60953 whole entry): as the sequence (P60953 whole entry, looked up) above

[3] = system: HEK293; experiment: Inhibition of Rac GTPase activation in Rac1b overexpressing human HEK293 cells at 50 uM after 5 mins by G-LISA assay; assay type: cell-based
How it was run: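 HEK293 cells overexpressing human Rac1b were grown 5 days in MEM with 10% FBS, L-glutamine and antibiotics. Cells were then exposed to compound or solvent for 5 min. Rac1b GTP loading was measured with a Rac activation kit using a Rac-specific antibody (G-LISA).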

[4] = target: T2, Ras-related C3 botulinum toxin substrate 1 (Homo sapiens, UniProt P63000); experiment: Inhibition of Rac1 GTPase activity assessed as incorporation of BODIPY-GTP after 40 mins by nucleotide binding competition assay
[5] = target: T2, Ras-related C3 botulinum toxin substrate 1; experiment: Inhibition of Rac1b GTPase activity assessed as incorporation of BODIPY-GTP after 40 mins by nucleotide binding competition assay
[6] = Selectivity of IC50 for Rac1 GTPase activity to IC50 for Rac1b GTPase activity
How it was run: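 Ratio of IC50s for inhibiting BODIPY-GTP binding to bacterially expressed GST-Rac1 and GST-Rac1b. Rac1 binding was stimulated by His6-Tiam1 DH/PH, while Rac1b used intrinsic exchange. Protein was pre-incubated 10 min at 20 °C in 20 mM Tris pH 8.6, 50 mM NaCl, 1 mM MgCl2, then BODIPY-GTP ± compound was added. Fluorescence (ex 485/em 538 nm) was read as maximal RFU at 40 min; means of ≥3 independent experiments.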

SMILES	inhibition [1] [%]	IC50 [2] [µM]	inhibition [3] [%]	other results
COc1cc2cc(-c3ccc4ccccc4c3)nc(C)c2cc1OC	29	> 100	< 20	–
COc1cc2cc(-c3ccc4c(c3)OCO4)[n+](C)c(C)c2cc1OC	0.3	–	–	–
COc1cc2cc3c4ccc(OC)c(OC)c4cc[n+]3c(C)c2cc1OC	23	–	–	–
COc1ccc2c(c1OC)C(c1ccccc1)N1CCc3cc4c(cc3C1C2)OCO4 (centres undefined)	9	–	–	–
Cc1c2cc(O)c(O)cc2cc(-c2ccc(O)c(O)c2)[n+]1C	12	–	–	–
COc1cc2c(cc1OC)-c1cc3ccc(OC)c(OC)c3c[n+]1CC2	8	–	–	–
COc1ccc2c(c[n+](C)c3c4cc5c(cc4ccc23)OCO5)c1OC [CHELERYTHRINE CHLORIDE]	35	> 100	40	IC50 [4]: > 100 µM; IC50 [5]: 7 µM; Ratio IC50 [6]: > 14
Oc1cc2c(cc1O)C1Cc3ccc(O)c(O)c3CN1CC2 (centres undefined) [TETRAHYDROXYCANADINE HYDROCHLORIDE]	–	> 100	< 20	–
COc1ccc2cc3[n+](cc2c1OC)CCc1cc2c(cc1-3)OCO2	8	–	–	–
Cc1nc(-c2ccc(O)c(O)c2)cc2cc(O)c(O)cc12	15	–	–	–
COc1cc2cc(-c3ccc(O)c(O)c3)[n+](C)c(C)c2cc1OC	5	–	–	–
Nc1nc2c(ncn2[C@H]2O[C@@H](COP(=O)(O)OP(=O)(O)O)[C@H](O)[C@@H]2O)c(=O)[nH]1	–	1.4	–	IC50 [4]: 2.7 µM; IC50 [5]: 1.8 µM
COc1ccc2cc3[n+](cc2c1OC)CCc1cc(O)c(O)cc1-3	31	> 100	35	IC50 [4]: 63 µM; IC50 [5]: 31 µM
COc1cc2cc(-c3cccc(C(C)=O)c3)nc(C)c2cc1OC	7	–	–	–
COc1cc2cc(-c3ccc4c(c3)OCO4)nc(C)c2cc1OC	14	–	–	–
COc1cc2cc(-c3cccc(C(C)=O)c3)[n+](C)c(C)c2cc1OC	7	–	–	–
COc1cc2cc(-c3ccc(Cl)c(Cl)c3)nc(C)c2cc1OC	5	–	–	–
Oc1cc2c(cc1O)-c1cc3ccc(O)c(O)c3c[n+]1CC2	> 100	6	< 20	–
C[n+]1cc2c3c(ccc2c2ccc4cc5c(cc4c21)OCO5)OCO3	63	–	50	Ratio IC50 [6]: 13
COc1cc2cc(-c3ccc(O)c(O)c3)nc(C)c2cc1OC	15	> 100	61	–
COc1ccc2c(c[n+](C)c3c4cc(O)c(O)cc4ccc23)c1OC	38	73	39	–
C[n+]1cc2c(O)c(O)ccc2c2ccc3cc(O)c(O)cc3c21	73	–	< 20	–
COc1ccc2c(c1OC)CN1CCc3cc4c(cc3C1C2)OCO4 (racemic)	4	–	–	–
Cc1c2cc(O)c(O)cc2cc2c3ccc(O)c(O)c3cc[n+]12	70	26	< 20	–
